The source of these data is ChEMBL document CHEMBL3875159, “High-affinity small molecular blockers of mixed lineage leukemia 1 (MLL1)-WDR5 interaction inhibit MLL1 complex H3K4 methyltransferase activity” (Eur J Med Chem, 2016).

Assay [1] deals with MV4-11. Nature of the assay: Induction of apoptosis in human MV4-11 cells harboring MLL-AF4 fusion protein assessed as early apoptotic cells at 5 uM after 72 hrs by Annexin-V/propidium iodide staining based flow cytometry (reference value: 4.45%). The class given is functional.
Assay [2] addresses MLL1/ASH2L/RBBP5/WDR5 complex (Homo sapiens, UniProt P61964+Q03164+Q15291+Q9UBL3). Nature of the assay: Inhibition of recombinant MLL1/ASH2L/RBBP5/WDR5 complex histone methyltransferase activity (unknown origin) by AlphaScreen assay. The assay is classed as protein-complex assay.
For assay [3], the target named is T1, Histone-lysine N-methyltransferase 2A/WDR5 (Homo sapiens) (UniProt P61964+Q03164). Nature of the assay: Inhibition of MLL1-WDR5 protein-protein interaction in human MV4-11 cells harboring MLL-AF4 fusion protein assessed as inhibition of Meis-1 gene expression at 2.5 uM after 7 days by RT-PCR method relative to control. The class given is cell-based. An outline of the steps: (§1)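 MV4-11 cells treated for 7 days at 0.625, 1.25, 2.5 and 10 μM, with a DMSO control. Hoxa9 and Meis-1 expression was measured by RT-PCR and compared with the untreated blank control group (*p < 0.05, **p < 0.01).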

Assay [4] deals with MV4-11. Nature of the assay: Induction of apoptosis in human MV4-11 cells harboring MLL-AF4 fusion protein assessed as necrotic cells at 2.5 uM after 72 hrs by Annexin-V/propidium iodide staining based flow cytometry (reference value: 0.15%). The class given is functional.
Assay [5] has as its system MV4-11. Nature of the assay: Induction of apoptosis in human MV4-11 cells harboring MLL-AF4 fusion protein assessed as viable cells at 2.5 uM after 72 hrs by Annexin-V/propidium iodide staining based flow cytometry (reference value: 73.8%). The assay is classed as functional. The conditions noted are these: MV4-11, 72 h, read-out: Activity.
Assay [6] concerns MV4-11. Nature of the assay: Induction of apoptosis in human MV4-11 cells harboring MLL-AF4 fusion protein assessed as early apoptotic cells at 2.5 uM after 72 hrs by Annexin-V/propidium iodide staining based flow cytometry (reference value: 4.45%). The assay is classed as functional.
Assay [7] addresses T1, Histone-lysine N-methyltransferase 2A/WDR5 (Homo sapiens). Nature of the assay: Inhibition of MLL1-WDR5 protein-protein interaction in human MV4-11 cells harboring MLL-AF4 fusion protein assessed as inhibition of Hoxa9 gene expression at 10 uM after 7 days by RT-PCR method relative to control. The class given is cell-based. In outline: (§2)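 MV4-11 cells were treated with DMSO or 0.625, 1.25, 2.5 or 10 μM compound for 7 days. Hoxa9 and Meis-1 expression was measured by RT-PCR against DMSO control. Significance was tested versus the nontreated blank control.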

Assay [8] has the same target. Nature of the assay: Inhibition of MLL1-WDR5 protein-protein interaction in human MV4-11 cells harboring MLL-AF4 fusion protein assessed as inhibition of Hoxa9 gene expression after 7 days by RT-PCR method. The class given is cell-based. In outline: as §2
Assay [9] is described as follows: Antiproliferative activity against human MV4-11 cells harboring MLL-AF4 fusion protein after 72 hrs by CCK8 assay. The class given is functional, cell-based. The settings on record: MV4-11, 72 h.
Assay [10] concerns MV4-11. Nature of the assay: Induction of apoptosis in human MV4-11 cells harboring MLL-AF4 fusion protein assessed as viable cells at 10 uM after 72 hrs by Annexin-V/propidium iodide staining based flow cytometry (reference value: 73.8%). The assay is classed as functional. The settings on record: MV4-11, 72 h, read-out: Activity.
The target of assay [11] is WD repeat-containing protein 5 (Homo sapiens, UniProt P61964). Nature of the assay: Binding affinity to human WDR5 by isothermal titration calorimetry.
Assay [12] has as its target T1, Histone-lysine N-methyltransferase 2A/WDR5 (Homo sapiens). Nature of the assay: Inhibition of MLL1-WDR5 protein-protein interaction in human MV4-11 cells harboring MLL-AF4 fusion protein assessed as inhibition of MLL1 histone methyltransferase activity by measuring reduction in H3K4me1 level at 5 uM after 7 days by Western blot method. The class given is cell-based. In outline:
(§3)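 MV4-11 cells were exposed to a range of concentrations for 7 days. H3K4me1 and H3K4me2 were detected by western blotting with β-actin as loading control.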

The target is the same in assay [13]. Nature of the assay: Inhibition of MLL1-WDR5 protein-protein interaction in human MV4-11 cells harboring MLL-AF4 fusion protein assessed as inhibition of MLL1 histone methyltransferase activity by measuring reduction in H3K4me2 level after 7 days by Western blot method. The assay is classed as cell-based. In outline: as §3
Assay [14] relates to MV4-11. Nature of the assay: Induction of apoptosis in human MV4-11 cells harboring MLL-AF4 fusion protein assessed as viable cells at 5 uM after 72 hrs by Annexin-V/propidium iodide staining based flow cytometry (reference value: 73.8%). The assay is classed as functional. The settings on record: MV4-11, 72 h, read-out: Activity.
For assay [15], the system named is MV4-11. Nature of the assay: Induction of apoptosis in human MV4-11 cells harboring MLL-AF4 fusion protein after 72 hrs by Annexin-V/propidium iodide staining based flow cytometry. The assay is classed as functional, cell-based.
Assay [16] concerns MV4-11. Nature of the assay: Induction of apoptosis in human MV4-11 cells harboring MLL-AF4 fusion protein assessed as early apoptotic cells at 10 uM after 72 hrs by Annexin-V/propidium iodide staining based flow cytometry (reference value: 4.45%). The class given is functional.
Assay [17] concerns MV4-11. Nature of the assay: Induction of apoptosis in human MV4-11 cells harboring MLL-AF4 fusion protein assessed as necrotic cells at 10 uM after 72 hrs by Annexin-V/propidium iodide staining based flow cytometry (reference value: 0.15%). The class given is functional.
Assay [18] deals with MV4-11. Nature of the assay: Induction of apoptosis in human MV4-11 cells harboring MLL-AF4 fusion protein assessed as late apoptotic cells at 2.5 uM after 72 hrs by Annexin-V/propidium iodide staining based flow cytometry (reference value: 21.6%). The assay is classed as functional.
For assay [19], the target named is T1, Histone-lysine N-methyltransferase 2A/WDR5 (Homo sapiens). Nature of the assay: Inhibition of MLL1-WDR5 protein-protein interaction in human MV4-11 cells harboring MLL-AF4 fusion protein assessed as inhibition of Hoxa9 gene expression at 2.5 uM after 7 days by RT-PCR method relative to control. The class given is cell-based. In outline: as §1
For assay [20], the system named is MV4-11. Nature of the assay: Induction of apoptosis in human MV4-11 cells harboring MLL-AF4 fusion protein assessed as late apoptotic cells at 10 uM after 72 hrs by Annexin-V/propidium iodide staining based flow cytometry (reference value: 21.6%). The class given is functional.
For assay [21], the target named is T1, Histone-lysine N-methyltransferase 2A/WDR5 (Homo sapiens). Nature of the assay: Inhibition of MLL1-WDR5 protein-protein interaction in human MV4-11 cells harboring MLL-AF4 fusion protein assessed as inhibition of Meis-1 gene expression after 7 days by RT-PCR method. The assay is classed as cell-based. An outline of the steps: as §2
Assay [22] concerns MV4-11. Nature of the assay: Induction of apoptosis in human MV4-11 cells harboring MLL-AF4 fusion protein assessed as late apoptotic cells at 5 uM after 72 hrs by Annexin-V/propidium iodide staining based flow cytometry (reference value: 21.6%). The assay is classed as functional.
Assay [23] deals with MV4-11. Nature of the assay: Induction of apoptosis in human MV4-11 cells harboring MLL-AF4 fusion protein assessed as necrotic cells at 5 uM after 72 hrs by Annexin-V/propidium iodide staining based flow cytometry (reference value: 0.15%). The class given is functional.
Assay [24] concerns the target T1, Histone-lysine N-methyltransferase 2A/WDR5 (Homo sapiens). Nature of the assay: Inhibition of MLL1-WDR5 protein-protein interaction in human MV4-11 cells harboring MLL-AF4 fusion protein assessed as inhibition of Meis-1 gene expression at 10 uM after 7 days by RT-PCR method relative to control. The assay is classed as cell-based. In outline:
as §2

Assay [25] in a line: Growth inhibition of human K562 cells after 7 days by MTS assay. The assay is classed as functional, cell-based. The conditions noted are these: K562, 168 h. An outline of the steps: (§4)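 Proliferation assay in leukaemia cell lines with or without an MLL fusion. MV4-11 (MLL-AF4) gives an IC50 from concentration–response. K562 carries no MLL fusion protein; compounds are tested at a single 35 μM, reported as % remaining growth activity (IC50 where determined).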

The nature of assay [26]: Antiproliferative activity against human MV4-11 cells harboring MLL-AF4 fusion protein by CellTiter-Glo assay. The class given is functional, cell-based. In outline:
as §4

Activity calls are given as the source filed them. The rule behind the calls is not given here.

For the compound `Cc1c(F)c(N)cc(C(=O)Nc2cc(-c3ccc(N)cc3)ccc2N2CCN(C)CC2)c1Cl`, the Activity in the assay with MV4-11 [1] was 7.95%; with MV4-11 [4], 0.05%; with MV4-11 [6], 5.5%; in the assay on MV4-11 [15] it was “Dose-dependent effect”; with MV4-11 [16], 13.8%; with MV4-11 [17], 0.15%. Further, the Activity in the assay on MV4-11 [18] is 23.55%; in the assay on MV4-11 [20], 49.75%; in the assay on MV4-11 [22], 33.55%; in the assay on MV4-11 [23], 0%. Besides, the half-inhibitory concentration (IC50) in [2] turned out to be 1.65 µM; in [9] it was 17.7 µM. Also, the inhibition in assay [3] was 50%; in [7], 80%; in [8], “Dose-dependent effect”; in [13], “Dose-dependent effect”; in assay [19] it was 50%; in [21], “Dose-dependent effect”. The inhibition in [24] was 80%. The viability at 2.5 µM in the assay on MV4-11 [5] was determined as 70.9%. Also, the viability at 10 µM with MV4-11 [10] was determined as 36.3%. In [11], this compound had a Kd of 0.202 µM. Moreover, the inhibition result in assay [12] is “Active”. The viability at 5 µM with MV4-11 [14] was 58.5%.

`CCC(CC)(NC(=O)C(C)C)C(=O)N[C@@H](CCCNC(=N)N)C(=O)NC1(C(=O)NC(c2ccc(F)cc2)c2ccc(F)cc2)CCCC1`: the 50% inhibitory concentration (IC50) in [25] was 37.8 µM; in assay [26], 25 µM.
